Measurements as given in ChEMBL document CHEMBL1138567, “Regioselective synthesis and antimicrobial screening of novel ketocarbazolodispiropyrrolidine derivatives” (2009).

Columns and labels:
Format in all cases: functional
Settings in all cases: read-out: IZ
Proteus vulgaris [1] = experiment: Antimicrobial activity against Proteus vulgaris at 100 ug/ml after 24 hrs by agar diffusion method
In short: (§1)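 Agar well diffusion: petri plates (9 cm) with about 9 ml nutrient agar, seeded with the test organism. Wells cut with a cork borer and loaded with test compound at 25, 50, 75 or 100 per ml; tetracycline as control. Incubated 37 °C for 24 h; average inhibition-zone diameter around wells measured (mm).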

Proteus vulgaris [2] = experiment: Antimicrobial activity against Proteus vulgaris at 50 ug/ml after 24 hrs by agar diffusion method; in short: as §1
Proteus mirabilis [3] = experiment: Antimicrobial activity against Proteus mirabilis at 50 ug/ml after 24 hrs by agar diffusion method; in short: as §1
[4] = test system: Salmonella enterica subsp. enterica serovar Typhi str. CT18; experiment: Antimicrobial activity against Salmonella typhi at 100 ug/ml after 24 hrs by agar diffusion method
In short: (§2)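 Agar well diffusion: about 9 ml nutrient agar in 9 cm Petri plates, seeded with the test organism. Wells cut with a cork borer and loaded with test compound at 25–100 per ml; tetracycline as control. Plates incubated 24 h at 37 °C. Read-out is the average diameter of the inhibition zone around each well, in mm.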

Proteus mirabilis [5] = experiment: Antimicrobial activity against Proteus mirabilis at 100 ug/ml after 24 hrs by agar diffusion method; in short: as §1
Staphylococcus aureus [6] = experiment: Antimicrobial activity against Staphylococcus aureus at 100 ug/ml after 24 hrs by agar diffusion method; in short: as §1
[7] = test system: Salmonella enterica subsp. enterica serovar Typhi str. CT18; experiment: Antimicrobial activity against Salmonella typhi at 75 ug/ml after 24 hrs by agar diffusion method; in short: as §2
Proteus mirabilis [8] = experiment: Antimicrobial activity against Proteus mirabilis at 75 ug/ml after 24 hrs by agar diffusion method; in short: as §1
Staphylococcus aureus [9] = experiment: Antimicrobial activity against Staphylococcus aureus at 50 ug/ml after 24 hrs by agar diffusion method; in short: as §1
[10] = test system: Salmonella enterica subsp. enterica serovar Typhi str. CT18; experiment: Antimicrobial activity against Salmonella typhi at 50 ug/ml after 24 hrs by agar diffusion method; in short: as §2
Staphylococcus aureus [11] = experiment: Antimicrobial activity against Staphylococcus aureus at 75 ug/ml after 24 hrs by agar diffusion method; in short: as §1
Proteus vulgaris [12] = experiment: Antimicrobial activity against Proteus vulgaris at 75 ug/ml after 24 hrs by agar diffusion method; in short: as §1
Proteus vulgaris [13] = experiment: Antimicrobial activity against Proteus vulgaris at 25 ug/ml after 24 hrs by agar diffusion method; in short: as §1
Proteus mirabilis [14] = experiment: Antimicrobial activity against Proteus mirabilis at 25 ug/ml after 24 hrs by agar diffusion method; in short: as §1
Staphylococcus aureus [15] = experiment: Antimicrobial activity against Staphylococcus aureus at 25 ug/ml after 24 hrs by agar diffusion method; in short: as §1
[16] = test system: Salmonella enterica subsp. enterica serovar Typhi str. CT18; experiment: Antimicrobial activity against Salmonella typhi at 25 ug/ml after 24 hrs by agar diffusion method; in short: as §2

Row | Structure (SMILES) | zone of inhibition at 100 µg/mL (Proteus vulgaris [1]) [mm] | zone of inhibition at 50 µg/mL (Proteus vulgaris [2]) [mm] | zone of inhibition at 50 µg/mL (Proteus mirabilis [3]) [mm] | zone of inhibition at 100 µg/mL [4] [mm] | zone of inhibition at 100 µg/mL (Proteus mirabilis [5]) [mm] | zone of inhibition at 100 µg/mL (Staphylococcus aureus [6]) [mm] | zone of inhibition at 75 µg/mL [7] [mm] | zone of inhibition at 75 µg/mL (Proteus mirabilis [8]) [mm] | zone of inhibition at 50 µg/mL (Staphylococcus aureus [9]) [mm] | zone of inhibition at 50 µg/mL [10] [mm] | zone of inhibition at 75 µg/mL (Staphylococcus aureus [11]) [mm] | zone of inhibition at 75 µg/mL (Proteus vulgaris [12]) [mm] | zone of inhibition at 25 µg/mL (Proteus vulgaris [13]) [mm] | zone of inhibition at 25 µg/mL (Proteus mirabilis [14]) [mm] | zone of inhibition at 25 µg/mL (Staphylococcus aureus [15]) [mm] | zone of inhibition at 25 µg/mL [16] [mm]
1 | CN1C[C@@H](c2ccc(Br)cc2)[C@@]2(CCc3c([nH]c4ccccc34)C2=O)C12C(=O)c1ccccc1C2=O | 18 | 13 | 11 | 19 | 16 | 21 | 18 | 14 | 12 | 9 | 19 | 16 | 9 | 9 | – | –
2 | CN1C[C@@H](c2ccc(Cl)cc2)[C@@]2(CCc3c([nH]c4ccccc34)C2=O)C12C(=O)c1ccccc1C2=O | 24 | 14 | 9 | 19 | 23 | 19 | 16 | 14 | 11 | 13 | 16 | 18 | – | – | 9 | 9
3 | CN1C[C@@H](c2ccc([N+](=O)[O-])cc2)[C@@]2(CCc3c([nH]c4ccccc34)C2=O)[C@]12C(=O)Nc1ccccc12 | 22 | 13 | 13 | 22 | 20 | 20 | 18 | 16 | 11 | 16 | 14 | 18 | 9 | 12 | – | 9
4 | Cc1ccc([C@@H]2CN(C)C3(C(=O)c4ccccc4C3=O)[C@]23CCc2c([nH]c4ccccc24)C3=O)cc1 | 12 | – | 11 | 16 | 18 | 21 | 14 | 14 | 14 | 9 | 18 | 9 | – | 9 | 9 | –
5 | CN1C[C@@H](c2ccc([N+](=O)[O-])cc2)[C@@]2(CCc3c([nH]c4ccccc34)C2=O)C12C(=O)c1ccccc1C2=O | 18 | 17 | 13 | 18 | 21 | 18 | 13 | 18 | 14 | 11 | 18 | 18 | 12 | 9 | 11 | 9
6 | Cc1ccc([C@@H]2CN(C)[C@@]3(C(=O)c4cccc5cccc3c45)[C@]23CCc2c([nH]c4ccccc24)C3=O)cc1 | 20 | 14 | 14 | 29 | 21 | 27 | 21 | 18 | 18 | 15 | 23 | 16 | 11 | 11 | 14 | 12
